The values below come from ChEMBL document CHEMBL3585325, “Discovery of (1R,2S)-2-{[(2,4-Dimethylpyrimidin-5-yl)oxy]methyl}-2-(3-fluorophenyl)-N-(5-fluoropyridin-2-yl)cyclopropanecarboxamide (E2006): A Potent and Efficacious Oral Orexin Receptor Antagonist” (J Med Chem, 2015).

Broadly, the Ki is the dissociation constant of the complex between target and ligand, obtained from inhibition or displacement. The IC50 is the concentration at which inhibition is half-maximal. What is called half-life is the time in which the quantity being followed falls by half. One may read the Tmax as the time from dosing to the highest level. As a reminder, the Cmax is the peak of the concentration-time curve. The term bioavailability denotes dose-corrected exposure relative to a reference, in per cent.

Data set [1] is described as follows: Plasma concentration in C57BL/6NCrlCrlj mouse at 10 mg/kg, po administered as single dose measured after 3 hrs by LC-MS/MS analysis. It is filed as ADME, organism-based. In a few lines: (§1)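 Male C57BL/6NCrlCrlj mice given a single 10 mg/kg oral dose as a suspension in 0.5% aqueous methylcellulose. At 1 or 3 h, under pentobarbital anesthesia, CSF was taken from the cisterna magna and then blood from the abdominal aorta (spun to plasma). Samples were acetonitrile-precipitated with deuterated internal standard and run by LC-MS/MS. Values are mean with SEM.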

The nature of data set [2]: Drug uptake in C57BL/6NCrlCrlj mouse CSF at 10 mg/kg, po administered as single dose measured after 3 hrs by LC-MS/MS analysis. Particulars: read-out: Drug uptake. It counts as ADME, organism-based, Cerebrospinal fluid. In a few lines: as §1
A short description of data set [3]: Plasma protein binding in C57BL/6N mouse at 10 mg/kg, po administered as single dose by equilibrium dialysis method. To be noted: read-out: PPB (converted). It counts as ADME, organism-based. In general terms: In equilibrium dialysis free small molecules cross a membrane that holds back macromolecules.
Data set [4] has as its system Mus musculus. In words: Sleep promoting activity in C57BL/6NCrlCrlj mouse assessed as increase in REM sleep at 30 mg/kg, po administered immediately prior to beginning of dark cycle measured during first 3 hrs after drug administration by electroencephalogram/electromyogram analysis (reference value: 0.6 min). It counts as functional. In a few lines: (§2)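 Male C57BL/6NCrlCrlj mice implanted with EEG/EMG electrodes were dosed orally in 10% Cremophor EL, 5% DMSO in saline just before lights-off (ZT12) and recorded from ZT12 to ZT20. Group sizes were n=6 dosed and n=7 vehicle. Stages were scored by software with blinded visual confirmation; cumulative first-3-h times are mean with SEM. Dunnett's test was run after one-way ANOVA.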

Data set [5] concerns the target T1, Orexin/Hypocretin receptor type 1 (Homo sapiens, UniProt O43613).
T1 sequence (O43613 whole entry): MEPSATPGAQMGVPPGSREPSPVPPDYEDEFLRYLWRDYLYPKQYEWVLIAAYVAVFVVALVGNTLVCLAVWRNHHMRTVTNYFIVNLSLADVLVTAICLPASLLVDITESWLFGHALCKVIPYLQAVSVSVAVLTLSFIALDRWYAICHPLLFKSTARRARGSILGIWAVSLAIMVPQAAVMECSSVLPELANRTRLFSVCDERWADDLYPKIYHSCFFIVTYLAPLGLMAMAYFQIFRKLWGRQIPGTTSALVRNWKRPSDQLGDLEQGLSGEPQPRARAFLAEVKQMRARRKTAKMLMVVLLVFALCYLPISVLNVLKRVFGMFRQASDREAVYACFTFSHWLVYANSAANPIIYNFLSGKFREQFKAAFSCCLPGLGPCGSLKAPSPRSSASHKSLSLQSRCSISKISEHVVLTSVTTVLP
In words: Binding affinity to human OX1R by radioligand displacement binding assay. In a few lines: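 Ki values come from single experiments run in triplicate.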
A general note: In a radioligand displacement assay an active substance lowers the binding of a labelled ligand.

Data set [6] deals with T2, CYP3A (Homo sapiens, UniProt P08684+P20815+P24462+Q9HB55). In words: Time dependent inhibition of CYP3A in human liver microsomes assessed as enzyme activity using midazolam as substrate at 10 uM incubated for 30 mins prior to substrate addition for 10 mins by LC-MS/MS analysis. More on the design: scale not given: the % may be the effect or the level left. To be noted: probe midazolam, read-out: Activity. It is filed as ADME. In a few lines: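 Test compound at 10 μM preincubated 30 min at 37 °C with human liver microsomes (0.2 mg/mL), with or without an NADPH-generating system. Mixture then diluted 10-fold into a marker-substrate cocktail plus NADPH system and incubated 10 min at 37 °C. Midazolam served as the CYP3A probe. Metabolites measured by LC−MS/MS. Result is the residual activity with NADPH relative to without, as % of control.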
Background: Microsomes from liver hold many membrane-bound enzymes, among them those of drug oxidation.

The target in data set [7] is T3, Cytochrome P450 1A2 (Homo sapiens, UniProt P05177).
T3 sequence (P05177 whole entry): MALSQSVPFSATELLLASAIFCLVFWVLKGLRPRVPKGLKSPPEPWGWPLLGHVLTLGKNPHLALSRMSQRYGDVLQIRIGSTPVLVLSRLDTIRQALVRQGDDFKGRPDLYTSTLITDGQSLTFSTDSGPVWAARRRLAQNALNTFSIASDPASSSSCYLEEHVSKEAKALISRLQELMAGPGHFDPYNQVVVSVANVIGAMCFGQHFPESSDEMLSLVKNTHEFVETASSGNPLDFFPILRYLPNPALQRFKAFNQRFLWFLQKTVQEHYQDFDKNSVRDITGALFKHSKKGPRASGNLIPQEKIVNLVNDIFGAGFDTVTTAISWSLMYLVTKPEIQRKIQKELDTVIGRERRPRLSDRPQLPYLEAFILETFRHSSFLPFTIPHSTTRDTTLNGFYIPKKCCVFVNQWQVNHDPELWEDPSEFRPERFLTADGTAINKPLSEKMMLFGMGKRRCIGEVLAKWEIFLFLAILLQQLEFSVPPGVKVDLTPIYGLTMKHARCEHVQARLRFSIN
The experiment in a line: Inhibition of CYP1A2 in human liver microsomes using phenacetin as susbtrate incubated for 30 mins prior to substrate addition for 10 mins by LC-MS/MS analysis. It counts as ADME.

For data set [8], the target named is Cytochrome P450 2C19 (Homo sapiens, UniProt P33261). In words: Inhibition of CYP2C19 in human liver microsomes using S-mephenytoin as susbtrate incubated for 30 mins prior to substrate addition for 10 mins by LC-MS/MS analysis. It counts as ADME.
Cytochrome P450 2C19, sequence (P33261 whole entry): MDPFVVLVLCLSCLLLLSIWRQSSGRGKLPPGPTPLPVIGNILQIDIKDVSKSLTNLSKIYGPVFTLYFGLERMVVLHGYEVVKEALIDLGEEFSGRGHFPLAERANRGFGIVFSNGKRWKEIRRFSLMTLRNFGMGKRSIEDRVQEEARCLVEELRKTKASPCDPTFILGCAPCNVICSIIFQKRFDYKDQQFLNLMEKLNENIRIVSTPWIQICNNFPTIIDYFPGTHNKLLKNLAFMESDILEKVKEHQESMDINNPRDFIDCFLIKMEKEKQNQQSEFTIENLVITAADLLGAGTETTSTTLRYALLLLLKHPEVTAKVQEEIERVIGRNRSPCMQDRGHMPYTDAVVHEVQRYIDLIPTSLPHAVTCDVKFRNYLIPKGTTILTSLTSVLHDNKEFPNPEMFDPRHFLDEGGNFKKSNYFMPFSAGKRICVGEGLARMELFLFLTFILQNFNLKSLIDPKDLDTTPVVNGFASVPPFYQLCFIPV
Data set [9] concerns the target T2, CYP3A. The experiment in a line: Inhibition of CYP3A in human liver microsomes assessed as enzyme activity using midazolam as substrate incubated for 30 mins prior to substrate addition for 10 mins by LC-MS/MS analysis. It is filed as ADME. Particulars: probe midazolam. In a few lines:
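Compound preincubated 30 min at 37 °C with human liver microsomes (0.2 mg/mL), with or without an NADPH-generating system. The mix was diluted 10-fold into a marker-substrate cocktail plus NADPH system and incubated 10 min at 37 °C. Marker metabolites were measured by LC-MS/MS; residual activity with NADPH was expressed relative to without.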

The subject of data set [10] is Mus musculus. The experiment in a line: Sleep promoting activity in C57BL/6NCrlCrlj mouse assessed as reduction in wakefulness time at 30 mg/kg, po administered immediately prior to beginning of dark cycle measured during first 3 hrs after drug administration by electroencephalogram/electromyogram analysis (reference value: 116.7 min). It is filed as functional. In a few lines: as §2

Data set [11] is described as follows: Half life in C57BL/6NCrlCrlj mouse at 10 mg/kg, po by LC-MS/MS analysis. It is filed as ADME, organism-based. To be noted: in vivo. In a few lines:
(§3)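 Male C57BL/6NCrlCrlj mice dosed orally at 10 mg/kg in 10% Cremophor EL, 5% DMSO in saline. Tail-vein blood was taken at set time points and spun to plasma. Quantified by LC-MS/MS (MRM, positive mode) with internal standard and a 1/x²-weighted calibration. Parameters came from noncompartmental analysis.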

The nature of data set [12]: Tmax in C57BL/6NCrlCrlj mouse at 10 mg/kg, po by LC-MS/MS analysis. It is filed as ADME, organism-based. To be noted: in vivo. In a few lines: as §3
Data set [13] is described as follows: Cmax in C57BL/6NCrlCrlj mouse at 10 mg/kg, po by LC-MS/MS analysis. It counts as ADME, organism-based. More on the design: dose 10 mg/kg, route oral. Particulars: in vivo. In a few lines: as §3
Data set [14] in a line: Half life in C57BL/6NCrlCrlj mouse at 30 mg/kg, po by LC-MS/MS analysis. It is filed as ADME, organism-based. Particulars: in vivo.
Data set [15] is described as follows: Cmax in C57BL/6NCrlCrlj mouse at 30 mg/kg, po by LC-MS/MS analysis. It is filed as ADME, organism-based. More on the design: dose 30 mg/kg, route oral. To be noted: in vivo.
Data set [16] can be described thus: Oral bioavailability in C57BL/6NCrlCrlj mouse at 30 mg/kg by LC-MS/MS analysis. It is filed as ADME, organism-based. Particulars: in vivo.
Data set [17] in a line: Plasma concentration in C57BL/6NCrlCrlj mouse at 10 mg/kg, po administered as single dose measured after 1 hr by LC-MS/MS analysis. It is filed as ADME, organism-based. In a few lines: as §1

On to `Cc1ncc(OC[C@@]2(c3cccc(F)c3)C[C@H]2C(=O)Nc2ccc(F)cn2)c(C)n1` [LEMBOREXANT], for which the concentration at 3 h amounted to 158 nM in data set [1] and 7.6 nM in [2]. The fraction unbound in [3] was 0.148. Besides, the Time was 9.3 min in [4] and 75.3 min in data set [10]. Further, the inhibitory constant (Ki) in data set [5] was 0.006 µM. In addition, in data set [6], the activity at 10 min, 10 µM is 76%. In addition, the IC50 in data set [7] and in data set [8] was greater than 20 µM each time. The IC50 at 30 min in data set [9] is greater than 20 µM. Besides, the half-life was 2.2 h in data set [11] and 1.94 h in data set [14]. Further, the Tmax in data set [12] was 0.25 h. Also, the Cmax turned out to be 488 ng/mL in data set [13] and 961 ng/mL in data set [15]. Also, in data set [16], the bioavailability is 13.4%. For the same compound, the concentration at 1 h in [17] worked out at 633 nM.
